In PubChem BioAssay AID493160 (Sanford-Burnham Center for Chemical Genomics, 2011):
Hit rate of the full screen: of about 340,000 compounds, about 540 (0.16%) were called active. For the sample, actives were picked, then their nearest neighbours and some compounds at random. Values without a mark were called inactive.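 The calls were made as follows: active = inhibition above about 35% when tested at 20 µM (limit read from the data); inactive = the rest.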

target: Hexokinase HKDC1 (Homo sapiens) (UniProt Q2TB90); assay: HKDC1 hexokinase inhibitors, primary screen, biochemical, fluorescence, uHTS (AID 493160); conditions: recombinant HKDC1, G6PDH/diaphorase resazurin coupled fluorescence; at 20 µM; hits give high values;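 also: plate controls were DMSO wells with enzyme for no effect and DMSO wells lacking enzyme for full effect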
Procedure, shortened: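 Assay system – recombinant HKDC1 (HK5) hexokinase enzyme, produced in-house · Input – HKDC1 at 5 µg/mL · Reagent – glucose plus 1 mM ATP as hexokinase substrates · Timing – 90 min reaction incubation at room temperature, dark · Measured by – G6PDH/diaphorase-coupled fluorescence, 1 mM NADP, 100 µM resazurin, 525/613 nm · Benchmarks – DMSO-enzyme wells negative, buffer-substituted wells positive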

Sequence of Hexokinase HKDC1 (Homo sapiens) (Q2TB90 whole entry, looked up): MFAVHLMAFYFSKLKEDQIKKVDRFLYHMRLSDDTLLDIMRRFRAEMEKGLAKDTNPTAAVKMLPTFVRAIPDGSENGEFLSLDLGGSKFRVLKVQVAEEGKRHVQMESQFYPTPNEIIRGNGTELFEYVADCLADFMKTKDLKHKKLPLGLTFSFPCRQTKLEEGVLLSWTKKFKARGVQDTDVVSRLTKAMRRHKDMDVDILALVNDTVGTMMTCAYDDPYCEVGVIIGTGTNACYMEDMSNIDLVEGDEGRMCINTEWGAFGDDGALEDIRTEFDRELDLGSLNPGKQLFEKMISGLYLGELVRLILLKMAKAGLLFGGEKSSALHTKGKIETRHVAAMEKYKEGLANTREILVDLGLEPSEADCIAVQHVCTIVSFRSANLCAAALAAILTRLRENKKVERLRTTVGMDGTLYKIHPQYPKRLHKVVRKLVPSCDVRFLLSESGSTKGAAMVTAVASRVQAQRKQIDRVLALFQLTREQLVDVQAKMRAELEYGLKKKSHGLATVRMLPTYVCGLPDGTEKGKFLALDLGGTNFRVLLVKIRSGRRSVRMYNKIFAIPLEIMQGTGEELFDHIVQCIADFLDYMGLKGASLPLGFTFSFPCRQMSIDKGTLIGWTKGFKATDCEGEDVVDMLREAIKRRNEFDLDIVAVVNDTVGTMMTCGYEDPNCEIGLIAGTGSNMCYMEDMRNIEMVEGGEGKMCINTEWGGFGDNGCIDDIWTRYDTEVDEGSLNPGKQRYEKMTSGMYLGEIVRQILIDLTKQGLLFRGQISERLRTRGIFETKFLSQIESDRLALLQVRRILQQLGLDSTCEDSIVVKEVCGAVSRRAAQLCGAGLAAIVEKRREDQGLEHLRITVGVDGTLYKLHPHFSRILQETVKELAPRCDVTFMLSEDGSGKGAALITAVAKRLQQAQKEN

Row | Compound | inhibition
1 | CCCCn1c(N)c(N(CCOC)C(=O)COc2c(C)cccc2C)c(=O)[nH]c1=O | -3.46%
2 | Cc1nn(C)cc1S(=O)(=O)N1CCN(c2ccc(F)cc2)CC1 | -0.86%
3 | O=C(NCC1CCCO1)c1ccc(S(=O)(=O)Nc2ccc(F)cc2)cc1 (stereo not given) | 0.46%
4 | COC(=O)c1cc(OC)ccc1-c1ccc(OC)cc1 | 6.2%
5 | C=CCCN(Cc1ccccc1)S(=O)(=O)c1ccccc1Br | 2.98%
6 | O=C(CNC(=O)c1cc(=O)[nH]c2ccccc12)Nc1ccc(F)c(F)c1 | -8.3%
7 | Nc1c(NCCc2ccccc2)c2ccccc2oc1=O | -1.28%
8 | CCC(C)CN1CCC(CO)(Cc2ccccc2Cl)CC1 (stereo not given) | -10.2%
9 | CCOC(=O)CSc1nc2ccc(C)cc2n2cnnc12 | 53% (active)
10 | CC(NC(=O)c1ccccc1)C(=O)Nc1ccccc1 (stereo not given) | -6.92%
11 | O=C1N[C@@H](Cc2ccccc2)C(=O)N2[C@H]1C[C@]1(Br)c3ccccc3N(S(=O)(=O)c3ccccc3)[C@H]21 | 8.21%
12 | CN1CCN(c2ccccc2NC(=O)COc2ccc(C3CCCCC3)cc2)CC1 | -0.75%
13 | COC(=O)c1c(C)c(C)nc(N)c1C#N | 3.54%
14 | CC(=O)N(C1=C(Cl)C(=O)c2ccccc2C1=O)c1ccc(C(=O)O)cc1 | 52.2% (active)
15 | CCOC(=O)CSc1nncc2ccc(OC)c(OC)c12 | -9.31%
16 | CC(C)CCSc1ncnc2c1oc1nc3c(cc12)COC(C)(C)C3 | 1.9%
17 | COc1ccc(N(C(=O)c2cccnc2)S(=O)(=O)c2ccc(OC)c(OC)c2)cc1 | -5.15%
18 | CCOC(=O)C1=C(c2ccc(OC)cc2)C(=O)c2ccccc2C1=O | 81.4% (active)
19 | CCOC(=O)C1CCN(C(=O)CC2C(=O)N(Cc3ccccc3)C(C)c3nc4ccccc4n32)CC1 (stereo not given) | -7.65%
20 | CCCc1nc2oc3c(=O)[nH]cnc3c2c2c1COC(C)(C)C2 | 27.4%
21 | COc1cc(OC)cc(C(=O)NCC(=O)N2CCCCCCC2)c1 | -3.62%
22 | COc1ccc(Cl)cc1C(=O)NNC(=O)c1nc2nc(C)cc(C)n2n1 | 0.07%
23 | CCOC(=O)C(C)n1nc(-c2ccccc2)c2ccccc2c1=O (stereo not given) | -7.97%
24 | C=CC[C@@H](CC(=O)N[C@@H](CO)Cc1ccccc1)C(=O)N[C@H](COC(=O)[C@H](CC=C)CC(=O)OC(C)(C)C)Cc1ccccc1 | -4.61%
25 | Clc1ccc(C[n+]2cc(-c3ccc(Cl)cc3)n3c2CCC3)cc1 | -3.08%
26 | CCOc1ccccc1-c1nc(CN2CCC(C(=O)N3CCOCC3)CC2)c(C)o1 | -3.93%
27 | O=C(Nc1cc(S(=O)(=O)N2CCOCC2)ccc1Cl)c1cc(=O)c2ccccc2o1 | 12.4%
28 | O=c1ccc2c(-c3ccccc3S(=O)(=O)O)c3ccc(O)c(O)c3oc-2c1O | 38.4% (active)

Row | Compound | inhibition
29 | CCC(C)NC(=O)c1cc(Cl)ccc1OC (stereo not given) | -12.3%
30 | O=C(C[C@H]1C/C=C\C[C@@H](NC(=O)OCC2c3ccccc3-c3ccccc32)C(=O)O[C@@H](c2ccccc2)CNC1=O)N[C@H](CO)Cc1ccccc1 | -0.6%
31 | Cc1nnnn1/C(=C\c1ccccc1)C(=O)OCC(=O)N1CC2(C)CC1CC(C)(C)C2 (stereo not given) | -1.75%
32 | CCOC(=O)C(C)n1cnc2scc(-c3ccc(C)c(C)c3)c2c1=O (stereo not given) | -0.93%
33 | O=C(NCc1ccc2c(c1)OCO2)c1c(O)nc2sccn2c1=O | 6.57%
34 | CCN(CC(=O)Nc1ccc2c(c1)OCO2)S(=O)(=O)c1ccccc1 | -0.97%
35 | CC(Cc1cccs1)N(Cc1ccc(Cl)cc1)C(=O)c1ccncc1 (stereo not given) | 3.31%
36 | Cc1ccc(OS(=O)Nc2cccc3nccnc23)cc1 (stereo not given) | 6.4%
37 | Cc1cc(Cl)ccc1C(=O)C1CCCN(C(=O)CCN2CCCO2)C1 (stereo not given) | -7.55%
38 | COc1ccc(NC(=O)CSc2ccc(-c3ccco3)nn2)c(OC)c1 | 47.3% (active)
39 | N#CCSc1nc2ccc(N3CCOCC3)cc2c(=O)n1CCc1ccccc1 | 10.5%
40 | COc1ccc(OCCCC(=O)Oc2ccc(OC)cc2)cc1 | -15%
41 | CCN(Cc1ccccc1)S(=O)(=O)c1cc2c3c(c1)CCN3C(=O)CC2 | 4.66%
42 | Cc1cc(C)n2nc(C(=O)OCC(=O)N(C)CC(=O)Nc3ccc(F)cc3)nc2n1 | -5.6%
43 | O=C(O)CCCCCCCCCC[n+]1ccccc1 | -10.3%
44 | O=C(COC(=O)Cn1cnc2ccccc2c1=O)NCc1ccccc1Cl | -10.3%
45 | Cc1cc[n+](-c2[nH]c(=O)sc2/C=N/NC(=O)c2ccccc2[O-])cc1C | -1.94%
46 | Cc1cc(C(=O)CCl)c(C)n1CC1COc2ccccc2O1 (stereo not given) | 38.2% (active)
47 | COc1ccc(C(=O)COC(=O)Cn2cnc3c2c(=O)n(C)c(=O)n3C)c(OC)c1 | -0.76%
48 | COc1nnc(-c2ccc(C)c(S(=O)(=O)N(C)C)c2)c2ccccc12 | -2.23%
49 | CCOC(=O)/C(=C\c1ccc([N+](=O)[O-])cc1)C(=O)c1cc(C(C)=O)c(Nc2ccccc2)s1 | 33.5%
50 | Cc1cc(C(=O)COC(=O)CNC(=O)c2ccc(F)cc2)c(C)n1Cc1ccco1 | -4.86%
51 | CC1CN(C2CCN(C(=O)COc3ccccc3)CC2)CC(C)O1 (stereo not given) | 1.62%
52 | CCN(CC)C(=O)[C@H]1CC(CC(=O)NCc2ccco2)C(=O)N2CCc3c([nH]c4ccccc34)[C@]12C (stereo not given in full) | -4.97%
53 | CN1c2ccc(C=O)c3c(C=O)ccc(c23)N(C)C1(C)C | 36.4% (active)
54 | CC(=O)Nc1ccc(S(=O)(=O)N(CCc2ccccc2)CC(=O)N/N=C/c2ccc(C(=O)O)cc2)cc1 | -2.7%
55 | Cc1cc(C)c2oc(C(=O)Nc3ccc(S(=O)(=O)Nc4nccc(C)n4)cc3)cc(=O)c2c1 | 0.48%
